In ChEMBL document CHEMBL1127745, “Synthesis, resolution, and SAR of (+/-)-2-amino-N-methyl-alpha-(3-methyl-2-thienyl)benzeneethanamine++ + and related analogs as noncompetitive NMDA antagonists with neuroprotective properties” (J Med Chem, 1994):

Key:
Glutamate NMDA receptor = assay: Inhibition against NMDA receptor by displacement of [3H]TCP binding from rat cortical membranes; type: cell membranes, Membrane
Mus musculus = assay: Effective dose required for 50% inhibition of clonic seizures in mice induced by racemic NMDLA when administered intraperitoneally; type: functional; conditions: ip
In short: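 Swiss Webster mice, 10 per group, dosed ip with drug in distilled water 0.5 h before N-methyl-D,L-aspartic acid 350 mg/kg sc. Each mouse observed 30 min for clonic seizures lasting at least 3 s; protection means no seizure in that time. Controls received vehicle. ED50 taken at time of peak effect from three or more doses, Litchfield-Wilcoxon method.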

Rattus norvegicus [1] = assay: Evaluated for reduction of NMDA-induced necrosis volume at 30 mg/kg subcutaneous dose in rats.; type: functional
In short: (§1)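 Male Sprague-Dawley rats (280-310 g) under chloral hydrate (400 mg/kg ip). Unilateral dorsal hippocampal CA1 lesion made by stereotaxic infusion of NMDA 20 nmol over 5 min. Drugs given sc or ip 1 h before infusion. Brains perfusion-fixed at 7 days and cresyl violet-stained; lesion volume measured by image analysis. n = 4 per group, compared with control by t-test.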

Rattus norvegicus [2] = assay: Evaluated for reduction of NMDA-induced necrosis at 100 mg/kg subcutaneous dose in rats.; type: functional; in short: as §1
Rattus norvegicus [3] = assay: Evaluated for reduction of NMDA-induced necrosis at 30 mg/kg subcutaneous dose in rats.; type: functional; in short: as §1
Rattus norvegicus [4] = assay: Evaluated for reduction of NMDA-induced necrosis volume at 100 mg/kg subcutaneous dose in rats.; type: functional; in short: as §1
Gerbillinae [5] = assay: Carotid artery occlusion-induced hippocampal damage was evaluated 15 min after carotid occlusion 60 mg/kg intraperitoneal dose; type: functional, Hippocampus
In short: (§2)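 Male Mongolian gerbils (65-75 g, n = 14-15) under halothane (2.6 vol% induction, 1.2 vol% maintenance in N2:O2 2:1). Forebrain ischemia by bilateral 5-min carotid occlusion with reperfusion. Drug given ip 15 min before or 15 min after occlusion. CA1 cell necrosis rated on a 0-4 scale (0 none to 4 all CA1 cells). Group means compared by t-test.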

Gerbillinae [6] = assay: Carotid artery occlusion-induced hippocampal damage was evaluated 15 min before carotid occlusion at 30 mg/kg intraperitoneal dose.; type: functional, Hippocampus; in short: as §2
Gerbillinae [7] = assay: Carotid artery occlusion-induced hippocampal damage was evaluated 15 min before carotid occlusion at 60 mg/kg intraperitoneal dose.; type: functional, Hippocampus; in short: as §2
Gerbillinae [8] = assay: Percent reduction of carotid artery occlusion-induced hippocampal damage at 30 mg/kg intraperitoneal dose.; type: functional, Hippocampus; in short: as §2
Rattus norvegicus [9] = assay: Percent change in reduction of photochemically induced cerebral focal ischemia in control and treated rat at 1.0 mg/kg intravenous dose; type: functional
In short: (§3)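 Male rats (300-350 g) under halothane (3 vol% induction, 1.2 vol% maintenance in O2). Rose Bengal (5 mg in 1 mL) infused through the femoral vein, then thrombotic focal cortical ischemia induced photochemically with light. Drug given iv 30 min after ischemia to groups of 5-7 rats. Infarct volume (mm3) measured by image analysis of cresyl violet-stained 20-µm sections.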

Rattus norvegicus [10] = assay: Percent change in reduction of photochemically induced cerebral focal ischemia in control and treated rat at 20 mg/kg intravenous dose; type: functional; in short: as §3
Rattus norvegicus [11] = assay: Percent change in reduction of photochemically induced cerebral focal ischemia in control and treated rat at 3.0 mg/kg intravenous dose; type: functional; in short: as §3
Rattus norvegicus [12] = assay: Reduction of photochemically induced cerebral focal ischemia in rat was evaluated 10.0 mg/kg intravenous dose; type: functional; in short: as §3
Rattus norvegicus [13] = assay: Reduction of photochemically induced cerebral focal ischemia in rat was evaluated 3.0 mg/kg intravenous dose; type: functional; in short: as §3
Rattus norvegicus [14] = assay: Reduction of photochemically induced cerebral focal ischemia in rat was evaluated at 1.0 mg/kg intravenous dose; type: functional; in short: as §3
Rattus norvegicus [15] = assay: Reduction of photochemically induced cerebral focal ischemia in rat was evaluated at 20.0 mg/kg intravenous dose; type: functional; in short: as §3
Gerbillinae [16] = assay: Carotid artery occlusion-induced hippocampal damage was evaluated 15 min after carotid occlusion 10 mg/kg intraperitoneal dose; type: functional, Hippocampus; in short: as §2
Gerbillinae [17] = assay: Carotid artery occlusion-induced hippocampal damage was evaluated 15 min after carotid occlusion 30 mg/kg intraperitoneal dose; type: functional, Hippocampus; in short: as §2
Gerbillinae [18] = assay: Carotid artery occlusion-induced hippocampal damage was evaluated 15 min after carotid occlusion 50 mg/kg intraperitoneal dose; type: functional, Hippocampus; in short: as §2
Gerbillinae [19] = assay: Carotid artery occlusion-induced hippocampal damage was evaluated by using compound 15 min before carotid occlusion at 30 mg/kg intraperitoneal dose; type: functional, Hippocampus; in short: as §2
Gerbillinae [20] = assay: Percent reduction Carotid artery occlusion-induced hippocampal damage at 10 mg/kg intraperitoneal dose.; type: functional, Hippocampus; in short: as §2
Gerbillinae [21] = assay: Percent reduction Carotid artery occlusion-induced hippocampal damage at 30 mg/kg intraperitoneal dose.; type: functional, Hippocampus; in short: as §2
Gerbillinae [22] = assay: Percent reduction Carotid artery occlusion-induced hippocampal damage at 50 mg/kg intraperitoneal dose.; type: functional, Hippocampus; in short: as §2
Rattus norvegicus [23] = assay: Percent change in reduction of photochemically induced cerebral focal ischemia in control and treated rat at 0.3 mg/kg intravenous dose; type: functional; in short: as §3
Rattus norvegicus [24] = assay: Percent change in reduction of photochemically induced cerebral focal ischemia in control and treated rat at 10 mg/kg intravenous dose; type: functional; in short: as §3
Rattus norvegicus [25] = assay: Percent change in reduction of photochemically induced cerebral focal ischemia in control and treated rat at 3 mg/kg intravenous dose; type: functional; in short: as §3
Rattus norvegicus [26] = assay: Reduction of photochemically induced cerebral focal ischemia in rat was evaluated at 10 mg/kg intravenous dose; type: functional; in short: as §3
Rattus norvegicus [27] = assay: Reduction of photochemically induced cerebral focal ischemia in rat was evaluated at 3.0 mg/kg intravenous dose; type: functional; in short: as §3
Rattus norvegicus [28] = assay: Reduction of photochemically induced cerebral focal ischemia in rat was evaluated at 0.3 mg/kg intravenous dose; type: functional; in short: as §3
Gerbillinae [29] = assay: Carotid artery occlusion-induced hippocampal damage was evaluated by using compound 15 min before carotid occlusion at 30 mg/kg intraperitoneal dose.; type: functional, Hippocampus; in short: as §2
Rattus norvegicus [30] = assay: Reduction of photochemically induced cerebral focal ischemia in rat was evaluated at 0.1 mg/kg intravenous dose; type: functional; in short: as §3
Gerbillinae [31] = assay: Carotid artery occlusion-induced hippocampal damage was evaluated by using compound 15 min before carotid occlusion at 5 mg/kg intraperitoneal dose.; type: functional, Hippocampus; in short: as §2
Gerbillinae [32] = assay: Carotid artery occlusion-induced hippocampal damage was evaluated by using control 15 min before carotid occlusion at 5 mg/kg intraperitoneal dose.; type: functional, Hippocampus; in short: as §2
Gerbillinae [33] = assay: Percent reduction of carotid artery Carotid artery occlusion-induced hippocampal damage at 5 mg/kg intraperitoneal dose.; type: functional, Hippocampus; in short: as §2
Rattus norvegicus [34] = assay: Reduction of photochemically induced cerebral focal ischemia in rat was evaluated by using control at 3 mg/kg intravenous dose; type: functional; in short: as §3
Rattus norvegicus [35] = assay: Evaluated for reduction of NMDA-induced necrosis volume at 7.0 mg/kg intraperitoneally dose in rats.; type: functional; conditions: route intraperitoneal; in short: as §1
Rattus norvegicus [36] = assay: Evaluated for reduction of NMDA-induced necrosis at 0.7 mg/kg intraperitoneal dose in rats.; type: functional; in short: as §1
Rattus norvegicus [37] = assay: Evaluated for reduction of NMDA-induced necrosis at 2.0 mg/kg intraperitoneal dose in rats.; type: functional; in short: as §1
Rattus norvegicus [38] = assay: Evaluated for reduction of NMDA-induced necrosis at 7.0 mg/kg intraperitoneal dose in rats.; type: functional; in short: as §1
Rattus norvegicus [39] = assay: Reduction of photochemically induced cerebral focal ischemia in rat was evaluated by using compound at 3 mg/kg intravenous dose; type: functional; in short: as §3
Rattus norvegicus [40] = assay: Evaluated for reduction of NMDA-induced necrosis volume at 0.7 mg/kg intraperitoneally dose in rats.; type: functional; conditions: route intraperitoneal; in short: as §1
Rattus norvegicus [41] = assay: Evaluated for reduction of NMDA-induced necrosis volume at 2.0 mg/kg intraperitoneally dose in rats.; type: functional; conditions: route intraperitoneal; in short: as §1

CNC(Cc1cc(Br)ccc1N)c1sccc1C (stereo not given)
IC50 (Glutamate NMDA receptor): 45 nM
ED50 (Mus musculus): > 5 mg/kg

Cc1ccsc1C(Cc1ccccc1N(C)C)N(C)C (stereo not given)
IC50 (Glutamate NMDA receptor): 330 nM
ED50 (Mus musculus): > 60 mg/kg

CNC(Cc1cc(Cl)ccc1N)c1sccc1C (stereo not given)
IC50 (Glutamate NMDA receptor): 25 nM
ED50 (Mus musculus): ≥ 30 mg/kg

Cc1ccsc1C(Cc1ccccc1N)N(C)C (stereo not given)
IC50 (Glutamate NMDA receptor): 370 nM
ED50 (Mus musculus): > 60 mg/kg

CNc1ccccc1CC(c1sccc1C)N(C)C (stereo not given)
ED50 (Mus musculus): > 60 mg/kg

O=C(O)C1CN(CCCP(=O)(O)O)CCN1 (stereo not given)
IC50 (Glutamate NMDA receptor): > 100000 nM

CNC(Cc1ccccc1N)c1ccc(C)s1 (stereo not given)
IC50 (Glutamate NMDA receptor): 5200 nM
ED50 (Mus musculus): > 60 mg/kg

CNC(Cc1ccc(C(F)(F)F)cc1N)c1sccc1C (stereo not given)
IC50 (Glutamate NMDA receptor): > 10000 nM

Cc1ccsc1C(N)Cc1ccccc1N.Cl (stereo not given)
IC50 (Glutamate NMDA receptor): 4000 nM
ED50 (Mus musculus): 19 mg/kg

CNc1ccccc1CC(NC)c1sccc1C.Cl (stereo not given)
IC50 (Glutamate NMDA receptor): 3800 nM
ED50 (Mus musculus): > 60 mg/kg

CNC(Cc1ccc(Cl)cc1N)c1sccc1C.Cl (stereo not given)
IC50 (Glutamate NMDA receptor): 18000 nM
ED50 (Mus musculus): ≥ 60 mg/kg

CCCNC(Cc1ccccc1N)c1sccc1C.Cl (stereo not given)
IC50 (Glutamate NMDA receptor): 130 nM
ED50 (Mus musculus): 14.1 mg/kg

CCNC(Cc1ccccc1N)c1sccc1C.Cl (stereo not given)
IC50 (Glutamate NMDA receptor): 43 nM
Volume (Rattus norvegicus [1]): 0.059 µM
Reduction (Rattus norvegicus [2]): 95%
Reduction (Rattus norvegicus [3]): 67%
Volume (Rattus norvegicus [4]): 0.0098 µM
ED50 (Mus musculus): 6.4 mg/kg

CNC(Cc1ccccc1N)c1cccs1.Cl (stereo not given)
ED50 (Mus musculus): > 60 mg/kg

CNC(Cc1ccccc1N)c1sccc1C.Cl (single isomer, unassigned; (-))
Treated (Gerbillinae [5]): 3.3
Treated (Gerbillinae [6]): 2.8
Treated (Gerbillinae [7]): 0.9
Reduction (Gerbillinae [8]): 32%
IC50 (Glutamate NMDA receptor): 57000 nM
Change (Rattus norvegicus [9]): 7%
Change (Rattus norvegicus [10]): 13%
Change (Rattus norvegicus [11]): 6%
Treated (Rattus norvegicus [12]): 93
Treated (Rattus norvegicus [13]): 73
Treated (Rattus norvegicus [14]): 66
Treated (Rattus norvegicus [15]): 79

CNC(Cc1ccccc1N)c1sccc1C.Cl (stereo in doubt; 3a)
Treated (Gerbillinae [16]): 2.8
Treated (Gerbillinae [17]): 2.13
Treated (Gerbillinae [18]): 2.13
Treated (Gerbillinae [19]): 0.3
Reduction (Gerbillinae [20]): 2%
Reduction (Gerbillinae [21]): 26%
Reduction (Gerbillinae [22]): 18%
Reduction (Gerbillinae [8]): 75%
IC50 (Glutamate NMDA receptor): 350 nM
Change (Rattus norvegicus [23]): 0%
Change (Rattus norvegicus [9]): -27%
Change (Rattus norvegicus [24]): 6%
Change (Rattus norvegicus [25]): -16%
Treated (Rattus norvegicus [14]): 57
Treated (Rattus norvegicus [26]): 86
Treated (Rattus norvegicus [27]): 63
Reduction (Rattus norvegicus [2]): 68%
Volume (Rattus norvegicus [4]): 0.057 µM
Treated (Rattus norvegicus [28]): 72
ED50 (Mus musculus): 27.8 mg/kg

CNC(Cc1ccccc1N)c1sccc1C.Cl (stereo in doubt; (+)3a)
Treated (Gerbillinae [29]): 1.5
Reduction (Gerbillinae [8]): 51%
IC50 (Glutamate NMDA receptor): 180 nM
Change (Rattus norvegicus [23]): 13%
Change (Rattus norvegicus [9]): 14%
Treated (Rattus norvegicus [30]): 59
Treated (Rattus norvegicus [14]): 67

C[C@]12N[C@H](Cc3ccccc31)c1ccccc12 [DIZOCILPINE]
Treated (Gerbillinae [31]): 0.8
Control (Gerbillinae [32]): 1.05
Reduction (Gerbillinae [33]): <22%
Control (Rattus norvegicus [34]): 68
Change (Rattus norvegicus [25]): -24%
Volume (Rattus norvegicus [35]): 0.0025 µM
Reduction (Rattus norvegicus [36]): <44%
Reduction (Rattus norvegicus [37]): <94%
Reduction (Rattus norvegicus [38]): <98%
Treated (Rattus norvegicus [39]): 52
Volume (Rattus norvegicus [40]): 0.1 µM
Volume (Rattus norvegicus [41]): 0.01 µM
ED50 (Mus musculus): 0.38 mg/kg
